# Reference: ChEMBL document CHEMBL1157014, “Synthesis, characterization and biological evaluation of some thiourea derivatives bearing benzothiazole moiety as potential antimicrobial and anticancer agents” (Eur J Med Chem, 2010)
# Columns and labels:
# Candida tropicalis = test: Antifungal activity against Candida tropicalis ATCC 20336 after 48 hrs by browth microdilution assay; type: functional; settings: ATCC 20336, 48 h
# How it was run: (§1)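 Yeast colonies suspended in 0.9% saline and adjusted to McFarland 0.5, then tested by CLSI broth microdilution. Compounds in DMSO, diluted with distilled water to 3.125–100 µg/ml, with DMSO as negative control and nystatin as reference. Incubation at 37 °C, read after 48 h. MIC is the lowest concentration with no visible growth.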
# Staphylococcus aureus = test: Antibacterial activity against Staphylococcus aureus ATCC 29213 after 24 hrs by browth microdilution assay; type: functional; settings: ATCC 29213, 24 h
# How it was run: (§2)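 Broth microdilution per CLSI. Colonies suspended in 0.9% saline and adjusted to McFarland 0.5. Compounds dissolved in DMSO, diluted with distilled water to 100, 50, 25, 12.5, 6.25 and 3.125 µg/ml, with DMSO as negative control. Gentamycin (Gram-negative) and amikacin (Gram-positive) served as reference drugs. Incubation at 37 °C for 24 h. MIC taken as the lowest concentration preventing visible growth.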
# [1] = test system: Staphylococcus aureus (ATCC 25923); test: Antibacterial activity against Staphylococcus aureus ATCC 25923 after 24 hrs by browth microdilution assay; settings: ATCC 25923, 24 h
# Pichia kudriavzevii = test: Antifungal activity against Candida krusei ATCC 6268 after 48 hrs by browth microdilution assay; type: functional; settings: ATCC 6268, 48 h; how it was run: as §1
# [2] = test system: Staphylococcus epidermidis; test: Antibacterial activity against Staphylococcus epidermidis ATCC 12228 after 24 hrs by browth microdilution assay; type: functional; settings: ATCC 12228, 24 h; how it was run: as §2
# Pseudomonas aeruginosa = test: Antibacterial activity against Pseudomonas aeruginosa ATCC 27853 after 24 hrs by browth microdilution assay; type: functional; settings: ATCC 27853, 24 h; how it was run: as §2
# Proteus vulgaris = test: Antibacterial activity against Proteus vulgaris ATCC 13315 after 24 hrs by browth microdilution assay; type: functional; settings: ATCC 13315, 24 h; how it was run: as §2
# Candida albicans = test: Antifungal activity against Candida albicans ATCC 90028 after 48 hrs by browth microdilution assay; type: functional; settings: ATCC 90028, 48 h; how it was run: as §1
# Enterococcus faecalis = test: Antibacterial activity against Enterococcus faecalis ATCC 29212 after 24 hrs by browth microdilution assay; type: functional; settings: ATCC 29212, 24 h; how it was run: as §2
# Nakaseomyces glabratus = test: Antifungal activity against Candida glabrata ATCC 32554 after 48 hrs by browth microdilution assay; type: functional; settings: ATCC 32554, 48 h; how it was run: as §1
# HeLa = test: Cytotoxicity against human HeLa after 24 hrs by MTT assay; type: functional, cell-based
# How it was run: (§3)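 Cells grown in MEM with 10% FBS and 1% glutamine at 5% CO2, seeded at 1.0×10^4 cells. Exposed to compounds at 1–100 µM in medium containing 0.1% DMSO for 24 h at 37 °C. MTT (1 mg/ml) added for 5 h at 37 °C, then DMSO added and absorbance read at 540 nm. Run in triplicate; IC50 determined.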
# Enterobacter cloacae = test: Antibacterial activity against Enterobacter cloacae ATCC 13047 after 24 hrs by browth microdilution assay; type: functional; settings: ATCC 13047, 24 h; how it was run: as §2
# MCF7 [3] = test: Cytotoxicity against human MCF7 after 24 hrs by MTT assay; type: functional, cell-based; settings: MCF7, 24 h; how it was run: as §3
# Escherichia coli = test: microbe, parasite or virus in culture; settings: ATCC 25922, 24 h
# MCF7 [4] = test: Cytotoxicity against human MCF7 after 48 hrs by MTT assay; type: functional, cell-based; settings: MCF7, 48 h
# How it was run: (§4)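 MCF-7 cells in MEM with 10% FBS at 5% CO2 were exposed to compounds (1–100 µM, 0.1% DMSO vehicle) for 48 or 72 h before MTT read-out. IC50 values came from the MTT assay.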
# MCF7 [5] = test: Cytotoxicity against human MCF7 after 72 hrs by MTT assay; type: functional, cell-based; settings: MCF7, 72 h; how it was run: as §4
Structure (SMILES),MIC (Candida tropicalis),MIC (Staphylococcus aureus),MIC [1],MIC (Pichia kudriavzevii),MIC [2],MIC (Pseudomonas aeruginosa),MIC (Proteus vulgaris),MIC (Candida albicans),MIC (Enterococcus faecalis),MIC (Nakaseomyces glabratus),MIC (Enterobacter cloacae),MIC (Escherichia coli),IC50 (HeLa),IC50 (MCF7 [3]),IC50 (MCF7 [4]),IC50 (MCF7 [5])
CCCC(=O)NC(=S)Nc1nc2ccccc2s1,50 µg/mL,,,25 µg/mL,,,,20 µg/mL,,50 µg/mL,,,56.7 µM,36.6 µM,,
O=C(NC(=S)Nc1nc2cc(Br)ccc2s1)c1ccc([N+](=O)[O-])cc1,50 µg/mL,50 µg/mL,50 µg/mL,50 µg/mL,50 µg/mL,,,50 µg/mL,50 µg/mL,50 µg/mL,,,56.5 µM,32.4 µM,,
O=C(NC(=S)Nc1nc2ccccc2s1)c1ccc([N+](=O)[O-])cc1,,,,,,,,,,,,,62.6 µM,33.8 µM,,
CCCC(=O)NC(=S)Nc1nc2cc(Br)ccc2s1,50 µg/mL,50 µg/mL,,50 µg/mL,50 µg/mL,50 µg/mL,50 µg/mL,25 µg/mL,50 µg/mL,50 µg/mL,50 µg/mL,,60.2 µM,45.7 µM,,
Nc1ccc2sc(NC(=S)NC(=O)c3ccccc3)nc2c1,50 µg/mL,50 µg/mL,50 µg/mL,25 µg/mL,50 µg/mL,50 µg/mL,50 µg/mL,25 µg/mL,50 µg/mL,25 µg/mL,50 µg/mL,50 µg/mL,70.1 µM,38.6 µM,,

# Continued by falling MIC (Candida tropicalis), values first:
MIC (Candida tropicalis),MIC (Staphylococcus aureus),MIC [1],MIC (Pichia kudriavzevii),MIC [2],MIC (Pseudomonas aeruginosa),MIC (Proteus vulgaris),MIC (Candida albicans),MIC (Enterococcus faecalis),MIC (Nakaseomyces glabratus),MIC (Enterobacter cloacae),MIC (Escherichia coli),Structure (SMILES),IC50 (HeLa),IC50 (MCF7 [3]),IC50 (MCF7 [4]),IC50 (MCF7 [5])
50 µg/mL,25 µg/mL,15 µg/mL,50 µg/mL,20 µg/mL,20 µg/mL,15 µg/mL,25 µg/mL,50 µg/mL,15 µg/mL,25 µg/mL,20 µg/mL,O=C(NC(=S)Nc1nc2cc([N+](=O)[O-])ccc2s1)c1ccccc1,75.1 µM,41.6 µM,,
25 µg/mL,25 µg/mL,50 µg/mL,50 µg/mL,25 µg/mL,50 µg/mL,50 µg/mL,50 µg/mL,50 µg/mL,25 µg/mL,50 µg/mL,25 µg/mL,O=C(NC(=S)Nc1nc2cc(Br)ccc2s1)N1CCOCC1,38.9 µM,18.1 µM,20.3 µM,6.95 µM
25 µg/mL,50 µg/mL,50 µg/mL,50 µg/mL,50 µg/mL,50 µg/mL,25 µg/mL,50 µg/mL,50 µg/mL,50 µg/mL,25 µg/mL,25 µg/mL,Nc1ccc2sc(NC(=S)NC(=O)c3ccc([N+](=O)[O-])cc3)nc2c1,63.1 µM,33.2 µM,,
25 µg/mL,50 µg/mL,50 µg/mL,25 µg/mL,25 µg/mL,50 µg/mL,25 µg/mL,25 µg/mL,50 µg/mL,25 µg/mL,25 µg/mL,25 µg/mL,O=C(NC(=S)Nc1nc2ccccc2s1)N1CCOCC1,51.8 µM,29.3 µM,,
20 µg/mL,25 µg/mL,50 µg/mL,25 µg/mL,20 µg/mL,50 µg/mL,20 µg/mL,20 µg/mL,50 µg/mL,15 µg/mL,25 µg/mL,20 µg/mL,Nc1ccc2sc(NC(=S)NC(=O)N3CCOCC3)nc2c1,45.3 µM,26.4 µM,19.2 µM,17.1 µM
15 µg/mL,25 µg/mL,25 µg/mL,20 µg/mL,10 µg/mL,20 µg/mL,20 µg/mL,15 µg/mL,15 µg/mL,10 µg/mL,15 µg/mL,15 µg/mL,O=C(NC(=S)Nc1nc2cc([N+](=O)[O-])ccc2s1)c1cccs1,72.6 µM,35.9 µM,,
